ChEMBL document CHEMBL1129463, “Discovery of 1,5-benzodiazepines with peripheral cholecystokinin (CCK-A) receptor agonist activity (II): Optimization of the C3 amino substituent” (J Med Chem, 1996)
Activity calls are given as the source filed them. The calls are words filed in the database; no cut-off is given here.

Legend:
[1] = target: T1, Gastrin/cholecystokinin type B receptor (Homo sapiens, UniProt P32239); experiment: Compound was tested in vitro for its ability to displace [125I]Bolton-Hunter CCK-8 from membrane preparation isolated from CHO-KI cells stably transfected with cDNA of human Cholecystokinin type B receptor; type: cell membranes
T1 sequence (P32239 whole entry): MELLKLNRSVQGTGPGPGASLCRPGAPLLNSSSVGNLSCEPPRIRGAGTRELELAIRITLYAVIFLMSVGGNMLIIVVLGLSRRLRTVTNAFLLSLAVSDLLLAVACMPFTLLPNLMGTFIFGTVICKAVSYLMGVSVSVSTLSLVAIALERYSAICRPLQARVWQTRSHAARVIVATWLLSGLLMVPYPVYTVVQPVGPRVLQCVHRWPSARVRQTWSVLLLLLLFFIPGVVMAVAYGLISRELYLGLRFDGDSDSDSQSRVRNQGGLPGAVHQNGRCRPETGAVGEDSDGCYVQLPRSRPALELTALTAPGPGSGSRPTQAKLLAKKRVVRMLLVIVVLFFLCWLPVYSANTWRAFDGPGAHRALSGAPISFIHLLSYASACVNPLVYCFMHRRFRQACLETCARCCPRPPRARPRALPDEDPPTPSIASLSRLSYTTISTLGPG

[2] = target: T2, Cholecystokinin receptor type A (Homo sapiens, UniProt P32238); experiment: Compound was tested in vitro for its ability to displace [125I]Bolton-Hunter CCK-8 from membrane preparation isolated from CHO-KI cells stably transfected with cDNA of human Cholecystokinin type A receptor; type: cell membranes
T2 sequence (P32238 whole entry): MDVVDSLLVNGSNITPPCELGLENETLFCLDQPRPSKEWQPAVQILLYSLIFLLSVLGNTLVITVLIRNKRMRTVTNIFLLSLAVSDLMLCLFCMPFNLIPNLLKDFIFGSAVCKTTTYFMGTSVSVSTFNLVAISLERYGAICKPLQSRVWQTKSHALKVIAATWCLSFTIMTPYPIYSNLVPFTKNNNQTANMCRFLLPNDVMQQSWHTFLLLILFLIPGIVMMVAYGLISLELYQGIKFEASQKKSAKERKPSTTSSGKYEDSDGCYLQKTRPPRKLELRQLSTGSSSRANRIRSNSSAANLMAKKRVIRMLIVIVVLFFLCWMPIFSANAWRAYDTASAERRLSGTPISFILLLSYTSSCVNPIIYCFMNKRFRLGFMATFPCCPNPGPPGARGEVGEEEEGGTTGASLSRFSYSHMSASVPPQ

Cavia porcellus [3] = species on record: Cavia porcellus; experiment: Maximum contractile response at 30 uM, normalized to CCK-8 (1 uM); type: functional
Cavia porcellus [4] = species on record: Cavia porcellus; experiment: In-vitro potency on the isolated guinea pig gallbladder; type: functional
Cavia porcellus [5] = species on record: Cavia porcellus; experiment: In vitro Functional activity on the isolated guinea pig gallbladder following incubation at 1 micro M percent contraction normalized to that for CCK-8
How it was run: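 Contraction is expressed as percent of the CCK-8 (1 μM) response. Non-contracting compounds were tested for antagonism against a CCK-8 curve (10⁻¹¹ to 10⁻⁶ M).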

Cavia porcellus [6] = species on record: Cavia porcellus; experiment: In vitro functional activity on the isolated guinea pig gallbladder; set-up: concentration or dose not given beside the values
Mus musculus [7] = experiment: Compound was tested in vivo for its activity in mouse gallbladder emptying assay at dose of 1 umol/kg po; type: functional
Mus musculus [8] = experiment: Compound was tested in vivo for Percent Maximal response in mouse gallbladder emptying assay at dose of 1 umol/kg po; type: functional
Rattus norvegicus [9] = experiment: Compound was tested in vivo for its Percent Maximal anorectic potency in rats at dose of 0.1 umol/kg ip; type: functional
Rattus norvegicus [10] = experiment: Compound was tested in vivo for its Percent Maximal anorectic potency in rats at dose of 1 umol/kg po; type: functional
Mus musculus [11] = experiment: Compound was tested in vivo for its activity in mouse gallbladder emptying assay at dose of 0.1 umol/kg ip; type: functional
Rattus norvegicus [12] = experiment: Compound was tested in vivo for its anorectic potency in rats at dose of 0.5 umol/kg ip
Mus musculus [13] = experiment: Compound was tested in vivo Percent Maximal response activity in mouse gallbladder emptying assay at dose of 1 nmol/kg ip
Rattus norvegicus [14] = experiment: Compound was tested in vivo for its anorectic potency in rats at dose of 0.1 umol/kg ip; type: functional
Rattus norvegicus [15] = experiment: Compound was tested in vivo for its Percent Maximal anorectic potency in rats at dose of 0.5 umol/kg ip; type: functional
Rattus norvegicus [16] = experiment: Compound was tested in vivo for its Percent Maximal anorectic potency in rats at dose of 10 umol/kg po; ia = Inactive; type: functional, organism-based
[17] = target: Cholecystokinin receptor (Homo sapiens) (UniProt P32239+P32238); experiment: Selectivity ratio of inhibition of CCK-A vs CCK-B; type: protein assay
How it was run: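 Displacement of [125I]Bolton-Hunter CCK-8 from membranes of CHO-K1 cells stably transfected with human CCK-A or CCK-B receptor cDNA. pIC50 values were measured for each receptor. The ratio is IC50 CCK-A / IC50 CCK-B.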

| SMILES | IC50 [1] [nM] | IC50 [2] [nM] | Max (Cavia porcellus [3]) [%] | EC50 (Cavia porcellus [4]) [nM] | Activity (Cavia porcellus [5]) [%] | Activity (Cavia porcellus [6]) [%] | ED50 (Mus musculus [7]) [µmol/kg] | Max (Mus musculus [8]) [%] | Max (Rattus norvegicus [9]) [%] | Max (Rattus norvegicus [10]) [%] | ED50 (Mus musculus [11]) [µmol/kg] | ED50 (Rattus norvegicus [12]) [µmol/kg] | Max (Mus musculus [13]) [%] | ED50 (Rattus norvegicus [14]) [µmol/kg] | Max (Rattus norvegicus [15]) [%] | Max (Rattus norvegicus [16]) | Selectivity ratio [17] |
| --- | --- | --- | --- | --- | --- | --- | --- | --- | --- | --- | --- | --- | --- | --- | --- | --- | --- |
| CC(C)N(C(=O)CN1C(=O)C(NC(=O)Nc2cccc(C(=O)O)c2)C(=O)N(c2ccccc2)c2ccccc21)c1ccccc1 (stereo unspecified) | 10 | 126 | 102 | 39.8 | 95 | 100 | 0.055 | 77 | 87 | 58 | 0.0071 | 0.06 | 73 |  |  |  |  |
| CC(C)N(C(=O)CN1C(=O)C(NC(=O)c2cc3ccccc3[nH]2)C(=O)N(c2ccccc2)c2ccccc21)c1ccccc1 (stereo unspecified) | 316 | 15.8 | 49 | 501 |  | 49 | 0.3 | 85 |  |  | 0.005 |  | 73 | 0.095 | 56 | inactive | 20 |
